Measurements from ChEMBL document CHEMBL3763045, “Design, Synthesis, and Pharmacological Evaluation of Novel N-Acylhydrazone Derivatives as Potent Histone Deacetylase 6/8 Dual Inhibitors” (J Med Chem, 2016).
In brackets after ≈: the same amount, converted by molar mass. Values belong to the molecule of their own block, whether it stands above or below them. Activity calls are given as the source filed them. No cut-off for these calls is given here.

Columns and labels:
[1] = Aqueous solubility of the compound in buffer at pH 7.4 after 24 hrs by spectrophotometric method; format: physicochemical
How it was run: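 Water solubility in pH 7.4 buffer, measured spectrophotometrically by the method of Schneider and coworkers.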

[2] = molecular target: Histone deacetylase (Rattus norvegicus) (UniProt Q6P6W3+Q99P99+Q99P96+Q4QQW4+Q99P97+Q5RJZ2+B1WBY8); test: Inhibition of HDAC in rat liver at 1 uM by fluorimetry
How it was run: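 Rat liver HDAC preparation, non-selective enzyme assay, test compounds at 1 µM; % inhibition is the mean of two experiments.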

MCF7 = test: Antiproliferative activity against human MCF7 cells assessed as reduction in cell viability at 40 uM after 48 hrs by MTS assay; format: functional, cell-based
How it was run: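 MCF-7 cells exposed at 40 µM for 48 h, viability by MTS; ANOVA with Tukey's post-test against control.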

[3] = Antiproliferative activity against human HT144 cells assessed as reduction in cell viability after 48 hrs by MTS assay; format: functional, cell-based; settings: HT-144, 48 h
[4] = Ionization constant, pKa of the compound in buffer measured over 3 hrs by UV spectrometry; format: physicochemical
Calu-1 = test: Inhibition of cell migration in human Calu1 cells at 27 and 54 nM after 48 hrs by scratch test; format: functional, cell-based
How it was run: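 Calu-1 migration by scratch test after 48 h treatment. DMSO vehicle control; one representative of three independent experiments.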

[5] = Chemical stability of the compound in acidic buffer assessed as compound recovery at pH 2 after 4 hrs by HPLC-PDA analysis; format: physicochemical; settings: acidic buffer, pH 2; read-out: Drug recovery
How it was run: (§1)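 Compounds stirred in pH 7.4 or pH 2 buffer at 37 °C for 240 min; percentage of compound recovered followed over time (30 min and 4 h points). Triplicate runs, values averaged.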

HepG2 [6] = test: Antiproliferative activity against human HepG2 cells assessed as reduction in cell viability after 48 hrs by MTS assay; format: functional, cell-based; settings: HepG2, 48 h
[7] = Chemical stability of the compound in acidic buffer assessed as compound hydrolysis at pH 2 measured for 240 mins by HPLC-PDA analysis; format: physicochemical; settings: pH 2, 4 h; how it was run: as §1
[8] = Lipophilicity, logD of the compound at pH 7.4 after 4 hrs; format: physicochemical; settings: buffer
HepG2 [9] = test: Antiproliferative activity against human HepG2 cells assessed as reduction in cell viability at 40 uM after 48 hrs by MTS assay; format: functional, cell-based
Histone deacetylase 8 = molecular target: T1, Histone deacetylase 8 (Homo sapiens, UniProt Q9BY41); test: Inhibition of recombinant human HDAC8 by fluorimetry
T1 sequence (Q9BY41 whole entry): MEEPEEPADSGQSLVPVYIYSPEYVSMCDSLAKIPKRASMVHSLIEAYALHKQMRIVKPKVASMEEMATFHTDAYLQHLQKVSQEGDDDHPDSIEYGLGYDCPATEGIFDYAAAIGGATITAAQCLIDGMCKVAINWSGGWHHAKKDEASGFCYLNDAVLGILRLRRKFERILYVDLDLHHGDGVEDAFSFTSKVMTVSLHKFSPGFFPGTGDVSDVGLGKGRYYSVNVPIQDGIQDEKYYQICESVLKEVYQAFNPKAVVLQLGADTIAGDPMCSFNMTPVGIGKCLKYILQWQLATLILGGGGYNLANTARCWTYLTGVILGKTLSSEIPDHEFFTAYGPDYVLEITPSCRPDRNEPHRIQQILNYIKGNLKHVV

[10] = molecular target: T2, Protein deacetylase HDAC6 (Homo sapiens) (UniProt Q9UBN7); test: Inhibition of HDAC6 in human Calu1 cells assessed as induction of tubulin acetylation at 27 to 54 nM after 24 hrs by Western blotting analysis; format: cell-based; settings: Calu-1
T2 sequence (whole entry): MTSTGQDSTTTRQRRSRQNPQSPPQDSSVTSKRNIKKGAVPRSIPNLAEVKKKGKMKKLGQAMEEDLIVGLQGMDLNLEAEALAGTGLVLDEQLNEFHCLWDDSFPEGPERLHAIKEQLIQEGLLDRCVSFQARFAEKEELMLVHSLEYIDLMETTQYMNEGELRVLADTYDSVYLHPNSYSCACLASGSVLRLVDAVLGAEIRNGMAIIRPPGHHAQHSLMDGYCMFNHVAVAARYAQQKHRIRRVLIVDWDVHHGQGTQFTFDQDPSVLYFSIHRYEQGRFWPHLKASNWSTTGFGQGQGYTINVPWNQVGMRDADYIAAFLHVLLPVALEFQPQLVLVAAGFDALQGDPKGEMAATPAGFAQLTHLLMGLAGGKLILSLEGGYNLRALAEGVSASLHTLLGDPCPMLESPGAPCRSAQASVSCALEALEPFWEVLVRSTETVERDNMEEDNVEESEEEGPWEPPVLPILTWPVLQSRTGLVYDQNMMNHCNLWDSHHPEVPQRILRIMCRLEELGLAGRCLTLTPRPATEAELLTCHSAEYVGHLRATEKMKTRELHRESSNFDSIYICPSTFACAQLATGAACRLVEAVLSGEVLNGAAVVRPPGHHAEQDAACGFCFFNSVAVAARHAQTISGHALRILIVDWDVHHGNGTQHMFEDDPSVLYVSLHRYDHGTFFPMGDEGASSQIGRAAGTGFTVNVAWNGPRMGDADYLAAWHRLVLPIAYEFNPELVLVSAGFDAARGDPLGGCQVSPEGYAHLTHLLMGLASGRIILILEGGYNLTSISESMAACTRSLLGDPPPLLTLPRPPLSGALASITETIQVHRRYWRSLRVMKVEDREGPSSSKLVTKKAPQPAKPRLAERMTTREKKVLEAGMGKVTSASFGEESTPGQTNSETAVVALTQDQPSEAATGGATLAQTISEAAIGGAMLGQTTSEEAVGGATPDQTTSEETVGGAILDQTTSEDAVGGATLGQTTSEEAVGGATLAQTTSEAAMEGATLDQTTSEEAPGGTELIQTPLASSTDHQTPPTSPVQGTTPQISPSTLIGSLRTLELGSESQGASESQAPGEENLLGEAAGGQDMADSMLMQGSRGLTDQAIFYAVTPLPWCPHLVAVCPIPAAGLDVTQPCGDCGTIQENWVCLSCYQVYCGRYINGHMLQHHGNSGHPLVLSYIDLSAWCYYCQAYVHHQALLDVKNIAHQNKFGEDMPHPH
How it was run: (§2)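 Calu-1 and A549 cells treated 24 h, acetylated tubulin detected by western blot with GAPDH as loading control. DMSO vehicle control; one representative of three independent experiments.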

[11] = Chemical stability of compound in phosphate dibasic buffer assessed as compound degradation at pH 7.4 by HPLC-PDA analysis; format: physicochemical; settings: read-out: Drug degradation; how it was run: as §1
Histone deacetylase = test: Inhibition of HDAC in rat liver by fluorimetry
How it was run: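 Rat liver HDAC IC50 from a six-point enzyme assay, three-fold serial dilution starting at 3 µM or 1 µM depending on compound; mean of two experiments ± SD.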

Histone deacetylase 2 = Histone deacetylase 2 (Homo sapiens, UniProt Q92769); test: Inhibition of recombinant human HDAC2 by fluorimetry
[12] = molecular target: T2, Protein deacetylase HDAC6 (Homo sapiens); test: Inhibition of HDAC6 in human A549 cells assessed as induction of tubulin acetylation at 27 to 54 nM after 24 hrs by Western blotting analysis; format: cell-based; how it was run: as §2
Histone deacetylase 1 = Histone deacetylase 1 (Homo sapiens, UniProt Q13547); test: Inhibition of recombinant human HDAC1 by fluorimetry
[13] = molecular target: T3, Protein deacetylase HDAC6 (Homo sapiens, UniProt Q9UBN7); test: Inhibition of recombinant human HDAC6 by fluorimetry
T3 sequence (Q9UBN7 whole entry): T2 sequence (whole entry)

HT-144 = test: Antiproliferative activity against human HT144 cells assessed as reduction in cell viability at 40 uM after 48 hrs by MTS assay; format: functional, cell-based
[14] = Chemical stability of the compound in acidic buffer assessed as compound recovery at pH 2 after 30 mins by HPLC-PDA analysis; format: physicochemical; settings: buffer, pH 2, 0.5 h; how it was run: as §1

Histone deacetylase 2, sequence (Q92769 whole entry): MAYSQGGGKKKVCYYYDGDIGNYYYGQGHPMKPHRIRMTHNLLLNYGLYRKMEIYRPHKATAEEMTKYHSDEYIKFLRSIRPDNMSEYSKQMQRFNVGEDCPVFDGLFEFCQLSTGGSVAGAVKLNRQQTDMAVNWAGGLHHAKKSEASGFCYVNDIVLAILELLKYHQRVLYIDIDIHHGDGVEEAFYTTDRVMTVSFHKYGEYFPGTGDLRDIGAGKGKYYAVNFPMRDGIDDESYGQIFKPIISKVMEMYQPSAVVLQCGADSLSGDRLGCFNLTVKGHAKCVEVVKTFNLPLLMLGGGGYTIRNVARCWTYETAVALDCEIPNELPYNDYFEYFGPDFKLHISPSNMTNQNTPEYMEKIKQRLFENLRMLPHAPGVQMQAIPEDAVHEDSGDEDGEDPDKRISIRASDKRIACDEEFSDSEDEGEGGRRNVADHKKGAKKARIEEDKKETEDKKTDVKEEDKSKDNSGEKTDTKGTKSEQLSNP
Histone deacetylase 1, sequence (Q13547 whole entry): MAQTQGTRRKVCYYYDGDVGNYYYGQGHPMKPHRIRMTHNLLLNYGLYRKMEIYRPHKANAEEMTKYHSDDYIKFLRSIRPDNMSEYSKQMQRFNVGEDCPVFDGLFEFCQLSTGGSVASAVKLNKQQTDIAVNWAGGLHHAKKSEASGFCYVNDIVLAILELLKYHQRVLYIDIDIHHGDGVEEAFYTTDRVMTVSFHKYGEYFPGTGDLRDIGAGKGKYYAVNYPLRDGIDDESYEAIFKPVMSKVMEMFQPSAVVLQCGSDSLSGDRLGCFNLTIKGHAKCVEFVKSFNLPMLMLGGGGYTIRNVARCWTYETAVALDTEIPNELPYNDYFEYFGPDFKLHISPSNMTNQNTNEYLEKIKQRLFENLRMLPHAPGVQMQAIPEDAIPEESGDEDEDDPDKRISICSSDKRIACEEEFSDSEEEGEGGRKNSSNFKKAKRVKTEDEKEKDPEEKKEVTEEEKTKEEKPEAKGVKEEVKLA

pKa at 3 h [4]: 8.1 | inhibition [2]: 90.4% | remaining at 4 h [5]: 70% | IC50 (HepG2 [6]): 24.1 µM | Stability [7]: Unstable | logD at 4 h [8]: 0.98 | IC50 (Histone deacetylase 8): 0.13 µM | inhibition [10]: Active | degraded [11]: > 15% | IC50 (Histone deacetylase): 0.018 µM | IC50 (Histone deacetylase 2): > 3 µM | inhibition [12]: Active | IC50 (Histone deacetylase 1): > 3 µM | IC50 [13]: 0.027 µM | solubility at 24 h [1]: > 64 µM
Structure (SMILES): CN(/N=C/c1ccc(C(=O)NO)cc1)C(=O)c1ccc(N(C)C)cc1
Activity (MCF7): Active | IC50 [3]: 36.1 µM | inhibition (Calu-1): Active | Activity (HepG2 [9]): Active | Activity (HT-144): Active

Stability [14]: Unstable | IC50 (HepG2 [6]): 30.3 µM | Stability [7]: Unstable | IC50 (Histone deacetylase 8): 0.054 µM | degraded [11]: > 15% | IC50 (Histone deacetylase 2): > 3 µM | IC50 (Histone deacetylase 1): > 3 µM | IC50 [13]: 0.097 µM | solubility at 24 h [1]: 122 µM (≈ 43.2 µg/mL)
Structure (SMILES): C/C(=N\N(C)C(=O)c1ccc(N(C)C)cc1)c1ccc(C(=O)NO)cc1
Activity (MCF7): Active | IC50 [3]: 51.6 µM | Activity (HepG2 [9]): Active | Activity (HT-144): Active

Second part, the molecule before the results:

Structure (SMILES): CN(C)c1ccc(C(=O)N/N=C/c2cccc(C(=O)O)c2)cc1
solubility at 24 h [1]: > 70 µM

Structure (SMILES): CN(C)c1ccc(C(=O)N/N=C/c2ccc(C(=O)O)cc2)cc1
inhibition [2]: -9.1% | solubility at 24 h [1]: > 77 µM

Structure (SMILES): COC(=O)c1cccc(/C=N/N(C)C(=O)c2ccc(N(C)C)cc2)c1
solubility at 24 h [1]: 8.2 µM (≈ 2.78 µg/mL)

Structure (SMILES): COC(=O)c1cccc(/C=N/NC(=O)c2ccc(N(C)C)cc2)c1
inhibition [2]: -4.6% | solubility at 24 h [1]: 3.7 µM (≈ 1.2 µg/mL)

Structure (SMILES): CN(/N=C/c1cccc(C(=O)O)c1)C(=O)c1ccc(N(C)C)cc1
inhibition [2]: -5.8% | solubility at 24 h [1]: > 67 µM
